# Source: paper PMC13601514 (Nature Communications, 2026)
# “Also recorded” adds a separate entry of the source.
# What was measured:
# [1] = test system: U266 MM cells; test: Cyto-ID autophagy assay; format: cell-based, Human; details: U266, 1 μM
# In short: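 U266 cells exposed to 1 μM test compound or vehicle for 6 h at 37 °C, washed, then stained 30 min in the dark with Cyto-ID Green plus DAPI (100 ng/ml) in 1% FBS assay buffer. Flow cytometry gave MFI and % Cyto-ID+ in live singlet cells. Confocal imaging (Hoechst/Cyto-ID) gave mean cytoplasmic intensity per group, compared by Kruskal–Wallis.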
# [2] = test system: ULK3; test: Immunoblot in U266 MM cells; format: cell-based, Human; details: 6 h
# In short: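 Lysates quantified by BCA; 30 μg protein run on 10–15% SDS-PAGE (100 V, 2 h) and transferred to PVDF. Membranes blocked 1 h in TBST with 5% milk/5% BSA, probed overnight at 4 °C with primary (1:1000), then HRP secondary (1:1000). ECL detection; densitometry values annotated on the blot.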
# [3] = test system: MM cells (5TGM1, 8226, and U266); test: MTS assay on MM cells; format: cell-based
# In short: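 MM lines grown at 37 °C in RPMI 1640 with 10% heat-inactivated FBS plus pen/strep and plated at 2 × 10^5 cells/mL (96-well) or 3 × 10^5 cells/mL (384-well). Exposed to test compound or vehicle (HPβCD or DMSO) for 48 h. MTS absorbance read at 490 nm after 2 h at 37 °C; mean of technical replicates; three independent experiments.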
smiles,measurement,setting,value
Cc1sc2c(c1C)C(c1ccc(Cl)cc1)=N[C@@H](CC(=O)OC(C)(C)C)c1nnc(C)n1-2 [JQ1],autophagy (Cyto-ID),[1],had no effect; also recorded: did not impact autophagy
Cc1[nH]c(/C=C2\C(=O)Nc3ccccc32)c(C)c1CCC(=O)O [SU6668],ULK3 protein levels,[2],does not impact
N#CC[C@H](C1CCCC1)n1cc(-c2ncnc3[nH]ccc23)cn1 [ruxolitinib],cell survival in vitro,[3],had no effect; also recorded: not affected
